Reference: ChEMBL document CHEMBL1154331, “Allenyl and alkynyl phenyl ethers from the endolichenic fungus Neurospora terricola” (J Nat Prod, 2009)

What was measured:
HeLa = experiment: Cytotoxicity against human HeLa cells after 48 hrs by MTT assay; assay type: functional, cell-based
Outline: (§1)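 Run in triplicate; 10^4 cells per well, attached overnight. Cells exposed 4 h at 37 °C, 5% CO2, to compounds serially diluted from 10 mg/mL DMSO stocks (vehicle wells 0.2% DMSO in medium), then medium changed to fresh DMEM and grown a further 48 h. MTT at 0.5 mg/mL added for 3 h at 37 °C in the dark; formazan dissolved in DMSO, absorbance read at 540 nm.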

MCF7 = experiment: Cytotoxicity against human MCF7 cells after 48 hrs by MTT assay; assay type: functional, cell-based; details: MCF7, 48 h; outline: as §1

Work on C=C=CCOc1ccc(CO[C@@H]2O[C@H](CO)[C@@H](O)[C@H](O)[C@H]2O)cc1 [TERRICOLLENE A] yielded an IC50 (HeLa) of 53.3 µM and an IC50 (MCF7) of 59.2 µM.
For C#C[C@H](O)COc1ccc(COC(C)=O)cc1, the IC50 (HeLa) was > 171 µM and the IC50 (MCF7) was > 171 µM.
For O=c1[nH]cc(F)c(=O)[nH]1 [FLUOROURACIL], the IC50 (HeLa) was 10 µM.
For C=C=CCOc1ccc(CO[C@@H]2O[C@H](CO)[C@@H](O)[C@H](O)[C@@H]2O)cc1 [TERRICOLLENE B], the IC50 (HeLa) was > 118 µM and the IC50 (MCF7) was > 118 µM.
C#C[C@H](O)COc1ccc(COC)cc1 gave an IC50 (HeLa) of 92.6 µM and an IC50 (MCF7) of 116 µM.
In the case of C#C[C@H](O)COc1ccc(CO)cc1 [TERRICOLYNE], the IC50 (HeLa) is reported as > 200 µM and the IC50 (MCF7) is reported as > 200 µM.
C=C=CCOc1ccc(CO)cc1 [TERRICOLLENE C] was tested, and the IC50 (HeLa) was 85.2 µM and the IC50 (MCF7) was 114 µM.
